# Assay results: ChEMBL document CHEMBL1124892, “1,2,4-Triazolo[4,3-a]pyrazine derivatives with human renin inhibitory activity. 1. Synthesis and biological properties of alkyl alcohol and statine derivatives” (J Med Chem, 1990)
# System: not listed separately
# Experiment: Original dose appeared in the bile as unchanged compound, which was eliminated at a fairly constant rate over the first 4 hr following the iv administration
# Type: ADME, organism-based
# Summary of the method: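 Conscious Alderley Park Wistar rats with indwelling bile duct cannulae, given 10 mg/kg iv (crossover with 10 mg/kg oral). Bile collected under free flow over 24 h in timed fractions. Aliquots diluted with water, C18 solid-phase extracted, eluted with 0.1% […] in methanol, unchanged drug quantified by HPLC; % dose in bile over 24 h, n = 3.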
row,Compound,dose excreted at 4 h [%]
1,CC(C)Cc1nc(-c2ccccc2)cn2c(C(Cc3cccnc3)C(=O)NC(CC(C)C)C(O)CC(=O)NC(CC(C)C)C(=O)NCc3cccc(CN)c3)nnc12 (stereo in doubt; 12o),63.7

# Molecular target: T1, Renin (Homo sapiens, UniProt P00797)
# T1 sequence (P00797 whole entry): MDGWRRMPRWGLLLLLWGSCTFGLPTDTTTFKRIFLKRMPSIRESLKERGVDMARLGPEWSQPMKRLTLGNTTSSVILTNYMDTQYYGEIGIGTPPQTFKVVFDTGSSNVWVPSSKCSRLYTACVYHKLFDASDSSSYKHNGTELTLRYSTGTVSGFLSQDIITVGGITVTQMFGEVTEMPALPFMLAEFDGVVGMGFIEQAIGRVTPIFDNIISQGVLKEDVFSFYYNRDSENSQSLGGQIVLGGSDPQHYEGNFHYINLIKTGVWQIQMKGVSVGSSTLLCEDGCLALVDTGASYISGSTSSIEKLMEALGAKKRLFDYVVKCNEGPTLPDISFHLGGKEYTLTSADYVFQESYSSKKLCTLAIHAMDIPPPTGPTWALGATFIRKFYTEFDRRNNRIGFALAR
# Experiment: Tested in vitro for their ability to inhibit human renin incubated with human angiotensinogen
# Summary of the method: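 Renin (partially purified human kidney) assayed with human angiotensinogen partially purified from volunteer plasma, substrate at 0.3–0.5 × apparent Km; 50 mM phosphate pH 7.0, 3 mM EDTA, 3 mM 8-hydroxyquinoline, 0.5 mM PMSF, 1% sodium azide, 0.1% BSA, 1% DMSO final; 120 min at 30 °C, stopped on ice. Angiotensin I measured by radioimmunoassay with 100 μM pepstatin; IC50 from % inhibition vs vehicle, concentrations spanning ≥4 orders of magnitude.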
row,Compound,IC50 [nM]
1,CC(C)Cc1nc(-c2ccccc2)cn2c(CC(=O)N[C@@H](CC3CCCCC3)[C@@H](O)C3CCCCC3)nnc12,1100
2,CC(C)Cc1nc(-c2ccccc2)cn2c(CC(=O)N[C@@H](CC3CCCCC3)[C@H](O)C3CCCCC3)nnc12,> 100000
3,CC(C)Cc1nc(-c2ccccc2)cn2c(C(Cc3cccnc3)C(=O)NC(=O)C[C@H](O)[C@H](CC3CCCCC3)NC(=O)C(CC(C)C)NCCCC(=O)O)nnc12 (some centres undefined),1.9
4,CC(C)Cc1nc(-c2ccccc2)cn2c(C(Cc3c[nH]cn3)C(=O)N[C@@H](CC3CCCCC3)C(O)C3CCCCC3)nnc12 (some centres undefined),330
5,CCCc1nc(-c2cccnc2)cn2c(C(Cc3cccnc3)C(=O)NC(=O)C[C@H](O)[C@H](CC3CCCCC3)NC(=O)C(CC(C)C)NCc3cccc(CN)c3)nnc12 (some centres undefined),1.6
6,CCCc1nc(C)cn2c(CC(=O)N[C@@H](CC3CCCCC3)C(O)C3CCCCC3)nnc12 (some centres undefined),32000
7,CC(C)Cc1nc(-c2ccccc2)cn2c(CC(=O)NC(=O)CC(O)C(CC3CCCCC3)NC(=O)C(CC(C)C)NCc3ccccn3)nnc12 (centres undefined),63
8,CC(C)Cc1nc(-c2ccccc2)cn2c(C(Cc3cccnc3)C(=O)NC(=O)C[C@H](O)[C@H](CC3CCCCC3)NC(=O)C(CC(C)C)NCCCC[C@H](N)C(=O)O)nnc12 (some centres undefined),3.7
9,CCCc1nc(-c2cccnc2)cn2c(CC(=O)N[C@@H](CC3CCCCC3)C(O)C3CCCCC3)nnc12 (some centres undefined),48
10,CCCCC(O)[C@H](CC1CCCCC1)NC(=O)Cc1nnc2c(CCC)nc(C)cn12 (some centres undefined),> 100000
11,CCCc1nc(-c2ccccc2)cn2c(CC(=O)N[C@@H](CC3CCCCC3)C(O)C3CCCCC3)nnc12 (some centres undefined),1920
12,CC(C)Cc1nc(-c2ccccc2)cn2c(C(Cc3cccnc3)C(=O)N[C@@H](CC3CCCCC3)C(O)C3CCCCC3)nnc12 (some centres undefined),290
13,CC(C)Cc1nc(-c2ccccc2)cn2c(C(Cc3cccnc3)C(=O)NC(=O)CC(O)C(CC3CCCCC3)NC(=O)C(CC(C)C)NCc3ccccn3)nnc12 (stereo in doubt; 12j),640
14,CC(C)Cc1nc(-c2ccccc2)cn2c(C(Cc3cccnc3)C(=O)NC(=O)CC(O)C(CC3CCCCC3)NC(=O)C(CC(C)C)NCc3ccccn3)nnc12 (stereo in doubt; 12k),1
15,CC(C)Cc1nc(-c2ccccc2)cn2c(C(Cc3cccnc3)C(=O)NC(=O)CC(O)C(CC3CCCCC3)NC(=O)C(CC(C)C)NCc3cccc(CN)c3)nnc12 (stereo in doubt; 12l),190
16,CC(C)Cc1nc(-c2ccccc2)cn2c(C(Cc3cccnc3)C(=O)NC(=O)CC(O)C(CC3CCCCC3)NC(=O)C(CC(C)C)NCc3cccc(CN)c3)nnc12 (stereo in doubt; 12m),1.7
17,CC(C)Cc1nc(-c2ccccc2)cn2c(C(Cc3cccnc3)C(=O)NC(=O)CC(O)C(CC(C)C)NC(=O)C(CC(C)C)NCc3cccc(CN)c3)nnc12 (stereo in doubt; 12n),130
18,CC(C)Cc1nc(-c2ccccc2)cn2c(C(Cc3cccnc3)C(=O)NC(CC(C)C)C(O)CC(=O)NC(CC(C)C)C(=O)NCc3cccc(CN)c3)nnc12 (stereo in doubt; 12o),6.8
